Laboratory results published in PubChem BioAssay.
Activity calls are given as the source filed them.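 The calls were made as follows, unless noted: active = GFP response above 150% of the DMSO level; inconclusive = fewer than 70 events counted for a yeast strain; inactive = the rest.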

Experiments:
[1] = hit retest on RPL19A-GFP reporter strain – cell-based, S. cerevisiae, flow cytometry, cherry picks, mother/daughter gates, confirmation (AID 2270;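 active = GFP response below 50% of the DMSO control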); settings: 3 h, at 10 µM, stronger effect = lower value, 100 = same GFP as DMSO wells
[2] = yeast TOR pathway reporter LAP4-GFP change – cell-based, cherry picks, flow cytometry, mother/daughter gates, confirmation (AID 2271;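 active = GFP response above 150% of the DMSO control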;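 also: ratio of sample to DMSO plate mean so 100% equals DMSO level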); settings: S. cerevisiae LAP4-GFP strain, 3 h, at 10 µM, stronger effect = higher value, 100 means same as DMSO control
Summary of the method: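 Test system: GFP-fusion yeast strain. Medium: synthetic complete (SC) yeast growth medium. Timing: 3 h treatment at 30 °C with rotation. Measured by: GFP by flow cytometry. Control set: positive rapamycin (400 ng/mL), negative DMSO.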

[3] = TOR pathway reporter MEP2-GFP, retest of hits – S. cerevisiae, flow cytometry GFP, cherry picks, confirmation (AID 2272;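 active = GFP response above 150% of the DMSO control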;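 also: ratio of well signal to plate DMSO mean so 100% equals DMSO level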); settings: S. cerevisiae MEP2-GFP strain, 3 h, at 10 µM, stronger effect = higher value
[4] = yeast AGP1-GFP fluorescence change, single-dose – cell-based, flow cytometry, S. cerevisiae, cherry picks, confirmation (AID 2273);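 also: median GFP channel fluorescence over the whole cell population gate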; settings: S. cerevisiae AGP1-GFP strain, 3 h, at 10 µM
[5] = TOR pathway CIT2 reporter hit retest – S. cerevisiae, GFP fusion, cherry picks, mother/daughter gates, confirmation (AID 2274); settings: S. cerevisiae CIT2-GFP strain, flow cytometry, 3 h, at 10 µM, stronger effect = higher value
[6] = measured here: daughter cell gate
[7] = measured here: mother cell gate
[8] = measured here: daughter cell gate response
[9] = measured here: mother cell gate response

Structure (SMILES) | GFP response vs DMSO [1] | GFP response vs DMSO [1, 6] [%] | GFP response vs DMSO [1, 7] [%] | GFP response relative to DMSO [2] | GFP response relative to DMSO [2, 8] [%] | GFP response relative to DMSO [2, 9] [%] | GFP response vs DMSO [3] | GFP response, % of DMSO [4] | GFP response, % of DMSO [5] | GFP response, % of DMSO [5, 6] [%] | GFP response, % of DMSO [5, 7] [%]
Cc1ccc2c(nc3s/c(=C\c4ccc(-c5ccccc5C(=O)O)o4)c(=O)n32)c1C | 119% (inactive) | 117 | 117 | 243% (active) | 218 | 259 | 346% (active) | 119% (inactive) | 157% (active) | 158 | 154
O=C1Nc2ccc(Br)cc2/C1=C/C1CC=CCC1 (stereo not drawn) | 106% (inactive) | 100 | 105 | 131% (inactive) | 122 | 135 | 133% (inactive) | 111% (inactive) | 108% (inactive) | 108 | 104
COc1ccc(-c2[nH]ncc2-c2ccc(Cl)cc2)c(O)c1 | 101% (inactive) | 97.8 | 99.4 | 103% (inactive) | 100 | 105 | 102% (inactive) | 93.7% (inactive) | 104% (inactive) | 101 | 105
O=C1CC(SCc2nc3ccccc3[nH]2)C(=O)N1c1ccc(F)cc1 (stereo not drawn) | 102% (inactive) | 101 | 100 | 110% (inactive) | 108 | 109 | 110% (inactive) | 106% (inactive) | 108% (inactive) | 108 | 107
Cc1cccc(NC(=O)/C(C#N)=C/c2ccccc2Cl)n1 | 91.2% (inactive) | 91 | 86.6 | 147% (inactive) | 133 | 145 | 153% (inactive) | 109% (inactive) | 112% (inactive) | 117 | 103
Cc1onc(-c2ccccc2)c1C(=O)N1CCC(C)CC1 | 92% (inactive) | 93.4 | 91.6 | 103% (inactive) | 102 | 103 | 118% (inactive) | 102% (inactive) | 108% (inactive) | 105 | 107
Cc1onc(-c2ccccc2)c1C(=O)NC(=S)NNC(=O)c1ccco1 | 101% (inactive) | 101 | 102 | 102% (inactive) | 104 | 103 | 102% (inactive) | 98.1% (inactive) | 104% (inactive) | 106 | 99.7
CCOC(=O)c1ccc(NC(=O)CCc2nc(-c3ccc(Cl)cc3)no2)cc1 | 99.4% (inactive) | 100 | 101 | 99.2% (inactive) | 99.2 | 100 | 98.3% (inactive) | 95.4% (inactive) | 105% (inactive) | 105 | 104
Cc1ccn2c(NC3CCCCC3)c(C)nc2c1 | 99.4% (inactive) | 100 | 99.6 | 95.7% (inactive) | 95.9 | 96.2 | 99% (inactive) | 99% (inactive) | 98.8% (inactive) | 101 | 96.8
C#CCSc1nncn1C(=O)/C=C/c1ccccc1 | 99.4% (inactive) | 98.6 | 95 | 145% (inactive) | 142 | 153 | 103% (inactive) | 101% (inactive) | 103% (inactive) | 111 | 93.7
S=C(Sc1ccc(Cl)cc1)Sc1ccc(Cl)cc1 | 97.6% (inactive) | 93.2 | 95.1 | 112% (inactive) | 108 | 115 | 112% (inactive) | 110% (inactive) | 112% (inactive) | 105 | 107
Cc1cccc(NC(=O)CCCN2C(=O)c3cccc4cccc(c34)C2=O)c1 | 101% (inactive) | 96.9 | 100 | 94.4% (inactive) | 95.9 | 94.1 | 99% (inactive) | 98.8% (inactive) | 98.8% (inactive) | 97.4 | 99.3
Cc1nn2c(N3CCN(C(=O)c4ccco4)CC3)cc(C(C)(C)C)nc2c1-c1ccccc1 | 98.2% (inactive) | 97.6 | 98.9 | 92.8% (inactive) | 94.4 | 92.9 | 100% (inactive) | 97.6% (inactive) | 95.5% (inactive) | 97.2 | 95
O=C(/C=C/c1c(F)cccc1Cl)c1ccc(O)cc1 | 94.3% (inactive) | 94 | 94.6 | 144% (inactive) | 137 | 152 | 105% (inactive) | 105% (inactive) | 94.7% (inactive) | 93.7 | 93.7
O=C(CCS(=O)(=O)Cc1ccccc1F)NCCc1ccc(Cl)cc1 | 97.8% (inactive) | 102 | 93.7 | 101% (inactive) | 99 | 101 | 101% (inactive) | 99.1% (inactive) | 100% (inactive) | 99.3 | 99.3
Cc1ccc(C(=O)N/C(=C/c2ccco2)C(=O)N2CCOCC2)cc1 | 103% (inactive) | 100 | 104 | 105% (inactive) | 106 | 104 | 101% (inactive) | 102% (inactive) | 95.9% (inactive) | 97.4 | 95.6
Cc1ccccc1NC(=O)c1ccccc1 | 96.6% (inactive) | 98.1 | 96.9 | 95.4% (inactive) | 97.6 | 94 | 107% (inactive) | 96.4% (inactive) | 98.3% (inactive) | 99.1 | 97.3

Structure (SMILES) | GFP response vs DMSO [1] | GFP response vs DMSO [1, 6] [%] | GFP response vs DMSO [1, 7] [%] | GFP response relative to DMSO [2] | GFP response relative to DMSO [2, 8] [%] | GFP response relative to DMSO [2, 9] [%] | GFP response vs DMSO [3] | GFP response, % of DMSO [4] | GFP response, % of DMSO [5] | GFP response, % of DMSO [5, 6] [%] | GFP response, % of DMSO [5, 7] [%]
Cc1cc(C)nc(/N=C(\N)N2CCCCCC2)n1 | 99.3% (inactive) | 100 | 100 | 103% (inactive) | 104 | 102 | 99.5% (inactive) | 99.5% (inactive) | 101% (inactive) | 100 | 100
CN(Cc1ccccc1)S(=O)(=O)c1ccc(C(=O)Nc2nnc(C3CC3)o2)cc1 | 103% (inactive) | 102 | 105 | 98.2% (inactive) | 99.1 | 97.3 | 96.8% (inactive) | 99.2% (inactive) | 102% (inactive) | 103 | 102
CCc1ccc(CNC(=O)CCC(=O)N2Cc3cccc(OC)c3Oc3ncccc32)cc1 | 99.2% (inactive) | 98.8 | 99.9 | 94.4% (inactive) | 94.2 | 95.2 | 101% (inactive) | 96.7% (inactive) | 102% (inactive) | 105 | 94.4
Cc1ccc(C(=O)OCC(=O)Nc2ccccc2Sc2ccccc2)cc1C | 99% (inactive) | 97.8 | 99.7 | 96.1% (inactive) | 99.7 | 97.2 | 96.6% (inactive) | 99.3% (inactive) | 103% (inactive) | 103 | 105
CC(=O)Oc1ccc(/C=c2\sc3ncnn3c2=O)cc1 | 100% (inactive) | 102 | 97.8 | 123% (inactive) | 122 | 125 | 101% (inactive) | 98.8% (inactive) | 100% (inactive) | 103 | 96
Cc1cc(Br)c2c(c1)/C(=C/C(=O)c1cccs1)C(=O)N2 | 99.6% (inactive) | 99.1 | 99.2 | 115% (inactive) | 115 | 117 | 105% (inactive) | 107% (inactive) | 98.4% (inactive) | 93.7 | 95.7
Cc1ccc(S(=O)(=O)N2CCCC2C(=O)Oc2ccccc2)cc1 (stereo not drawn) | 98.8% (inactive) | 99.1 | 99.5 | 99.2% (inactive) | 99.2 | 99.3 | 100% (inactive) | 95.6% (inactive) | 98.3% (inactive) | 97.2 | 97.3
Cn1cc(/C=C/c2cc[n+](C)cc2)c2cc(Cl)ccc21 | 99.2% (inactive) | 97.9 | 100 | 111% (inactive) | 112 | 110 | 122% (inactive) | 111% (inactive) | 125% (inactive) | 128 | 124
Cc1cc(=O)n2c3c(sc2n1)C(=O)N(Cc1ccccc1)C3=O | 94.3% (inactive) | 94.5 | 94 | 152% (active) | 140 | 161 | 103% (inactive) | 105% (inactive) | 81% (inactive) | 87.3 | 74.8
COc1ccc(C(=O)/C(=C/O)N=Nc2ccc(F)cc2)cc1 | 99.1% (inactive) | 97.8 | 98.6 | 106% (inactive) | 89.3 | 109 | 102% (inactive) | 91.4% (inactive) | 83.5% (inactive) | 85.3 | 80.5
COc1ccccc1OCC(=O)Sc1ccc(C)cc1 | 95.3% (inactive) | 96.7 | 92.3 | 113% (inactive) | 110 | 113 | 120% (inactive) | 99.3% (inactive) | 97.2% (inactive) | 99.3 | 93.8
Cc1cccc(N2C(=O)CC(Sc3nc(C)c4c(n3)CCCC4)C2=O)c1 (stereo not drawn) | 96.8% (inactive) | 95.4 | 97.2 | 94.1% (inactive) | 94.4 | 95.1 | 102% (inactive) | 95% (inactive) | 99.7% (inactive) | 99.1 | 99.7
Cc1[nH]c2ccccc2c1C(=O)C(C)OC(=O)C1CCC1 (stereo not drawn) | 98.2% (inactive) | 98.1 | 97.8 | 100% (inactive) | 101 | 100 | 110% (inactive) | 105% (inactive) | 106% (inactive) | 103 | 106
O=S1(=O)Nc2c(ccc3cccnc23)-c2ccccc21 | 89.9% (inactive) | 91.7 | 103 | 124% (inactive) | 104 | 163 | 112% (inactive) | 103% (inactive) | 111% (inactive) | 108 | 113
Cc1ccc(NC(=O)ON=C2CCCC2)cc1 | 101% (inactive) | 104 | 93.5 | 122% (inactive) | 115 | 121 | 109% (inactive) | 68.9% (inactive) | 167% (active) | 150 | 167
CCn1c(=O)c(C(C)=O)c(O)c2ccccc21 | 104% (inactive) | 101 | 104 | 89.3% (inactive) | 87.7 | 91 | 96.8% (inactive) | 102% (inactive) | 97.3% (inactive) | 99.2 | 91.9
